Assay [1] concerns Mus musculus. Description: Induction of bone mineral density in SAMP6 mouse assessed as whole body BMD at 30 mg/kg/day, po measured after 2 months. Type of assay: functional, organism-based. In outline: (§1)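 SAMP6 mice, 5 months old, n = 5 per group, given compound in 0.5% methylcellulose by gavage daily. Dual-energy X-ray absorptiometry under pentobarbital anaesthesia (50 mg/kg ip), animals prone, at 0, 4, 8 and 12 weeks of treatment. Regions of interest were whole body, spine and left hind leg.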

Assay [2] has as its system Mus musculus. The assay can be described thus: Induction of bone formation in SAMP6 mouse right femora assessed as average osteoid width at 10 mg/kg/day, po measured after 3 months by bone histomorphometry. Type of assay: functional. The procedure, abridged: (§2)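 SAMP6 mice, 5 months old, n = 5 per group (3 male, 2 female), randomized by initial BMD. Given compound in 0.5% methylcellulose by gavage daily for 3 months. Proximal third of the right femur fixed in 4% paraformaldehyde, cut as undecalcified sections, and scored by image analysis for histomorphometry.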

Assay [3] concerns Mus musculus. The assay can be described thus: Induction of bone formation in SAMP6 mouse right femora assessed as trabecular resorption surface percentage at 10 mg/kg/day, po measured after 3 months by bone histomorphometry. The format is functional, Trabecula. The procedure, abridged: as §2
For assay [4], the system named is Mus musculus. Description: Induction of bone mineral density in SAMP6 mouse assessed as spine BMD at 10 mg/kg/day, po measured after 3 months. The format is functional. The procedure, abridged:
as §1

Assay [5] concerns Mus musculus. The assay can be described thus: Induction of bone formation in SAMP6 mouse right femora assessed as trabecular formation surface percentage at 10 mg/kg/day, po measured after 3 months by bone histomorphometry. Type of assay: functional, Trabecula. The procedure, abridged:
as §2

The nature of assay [6]: Induction of BMP2 expression in mouse […] MC3T3-E1 cells stably transfected with mouse BMP2 promotor-luciferase assessed as upregulation rate at 0.4 uM. The format is functional, cell-based. In outline: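 Reporter assay in murine calvarial MC3T3-E1 cells stably carrying the mouse BMP-2 promoter fused to firefly luciferase (pGL4BMP-2). Cells grown in DMEM with 10% heat-inactivated FBS at 37 °C and 5% CO2. Test compounds at 4.0 μM; lovastatin at 0.4 μM as positive control; 0.1% DMSO as negative control. Up-regulation rate = (RLU of test − RLU of negative control)/RLU of negative control × 100.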

Assay [7] deals with Mus musculus. Description: Induction of bone mineral density in SAMP6 mouse assessed as spine BMD at 10 mg/kg/day, po measured last 2 months. Type of assay: functional, organism-based. The procedure, abridged:
as §1

In assay [8] the test system is Mus musculus. Description: Induction of bone mineral density in SAMP6 mouse assessed as left hind leg BMD at 10 mg/kg/day, po measured after 3 months. Type of assay: functional. In outline: as §1
Assay [9] has as its system Mus musculus. Description: Induction of bone formation in SAMP6 mouse right femora assessed as trabecular bone volume percentage at 10 mg/kg/day, po measured after 3 months by bone histomorphometry. The format is functional, Trabecula. In outline:
as §2

Assay [10] concerns Mus musculus. Description: Induction of bone mineral density in SAMP6 mouse assessed as whole body BMD at 10 mg/kg/day, po measured after 3 months. The format is functional. The procedure, abridged: as §1

Each structure is given as a SMILES string. Activity calls are given as the source filed them. The rule behind the calls is not given here.

As to `CC[C@H](C)C(=O)O[C@H]1C[C@@H](C)C=C2C=C[C@H](C)[C@H](CC[C@@H]3C[C@@H](O)CC(=O)O3)[C@H]21` [LOVASTATIN], the outcome with Mus musculus [1] and with Mus musculus [7] was Active. Also, the Activity in the assay with Mus musculus [2] is 6.59 µm; in the assay with Mus musculus [3], 6.64%; in the assay with Mus musculus [4], 0.095 g/cm2; in the assay with Mus musculus [5], 6.22%; in assay [6], 20.9%; in the assay on Mus musculus [8] it was 0.046 g/cm2. Also, the Activity amounted to 7.44% in the assay on Mus musculus [9] and 0.07 g/cm2 in the assay with Mus musculus [10].
